Source: ChEMBL document CHEMBL1135791, “Lysergamides of isomeric 2,4-dimethylazetidines map the binding orientation of the diethylamide moiety in the potent hallucinogenic agent N,N-diethyllysergamide (LSD)” (J Med Chem, 2002)
Several values for one entry are separate records, joined by “and”; a condition that tells them apart may be missing. Equal values may be shown once.

How the values were obtained:
[1] = test system: Rattus norvegicus; assay: Compound was evaluated for effective dose measured in mg/kg following a dose of 0.08 mg/kg and 0.194 uM/kg (95%CI); range 0.030-0.075; assay type: functional
[2] = molecular target: T1, 5-hydroxytryptamine receptor 1A (Homo sapiens, UniProt P08908); assay: Binding affinity against 5-hydroxytryptamine 1A receptor using [3H]8-OH-DPAT as radioligand
T1 sequence (P08908 whole entry): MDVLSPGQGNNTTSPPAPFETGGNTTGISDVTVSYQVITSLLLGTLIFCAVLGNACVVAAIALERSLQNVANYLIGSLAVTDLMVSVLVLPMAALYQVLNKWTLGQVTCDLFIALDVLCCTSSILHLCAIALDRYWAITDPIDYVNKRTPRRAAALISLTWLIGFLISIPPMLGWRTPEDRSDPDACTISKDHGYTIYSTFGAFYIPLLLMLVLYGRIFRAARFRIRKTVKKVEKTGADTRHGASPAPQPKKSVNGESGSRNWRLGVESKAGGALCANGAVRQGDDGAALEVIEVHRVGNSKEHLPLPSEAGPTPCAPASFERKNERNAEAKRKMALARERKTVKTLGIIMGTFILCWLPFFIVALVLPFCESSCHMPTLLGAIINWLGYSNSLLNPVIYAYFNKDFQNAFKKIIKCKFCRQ
Method in brief: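 Competition binding at human 5-HT1A stably expressed in CHO cells (maintained in MEM, 10% dialyzed FBS, hygromycin B; serum-free 5 h before harvest, pellets stored –80 °C). 0.80 nM [3H]8-OH-DPAT, buffer 50 mM Tris/0.5 mM EDTA/10 mM MgCl2 pH 7.4, 60 min at 25 °C, filtration.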

[3] = test system: Rattus norvegicus; assay: Compound was evaluated for the percentage of rats selecting the drug lever (SDL) following a dose of 0.02 mg/kg and 0.049 uM/kg; assay type: functional
[4] = molecular target: T2, 5-hydroxytryptamine receptor 2B (Homo sapiens, UniProt P41595); assay: Binding affinities against 5-hydroxytryptamine 2B receptor
T2 sequence (P41595 whole entry): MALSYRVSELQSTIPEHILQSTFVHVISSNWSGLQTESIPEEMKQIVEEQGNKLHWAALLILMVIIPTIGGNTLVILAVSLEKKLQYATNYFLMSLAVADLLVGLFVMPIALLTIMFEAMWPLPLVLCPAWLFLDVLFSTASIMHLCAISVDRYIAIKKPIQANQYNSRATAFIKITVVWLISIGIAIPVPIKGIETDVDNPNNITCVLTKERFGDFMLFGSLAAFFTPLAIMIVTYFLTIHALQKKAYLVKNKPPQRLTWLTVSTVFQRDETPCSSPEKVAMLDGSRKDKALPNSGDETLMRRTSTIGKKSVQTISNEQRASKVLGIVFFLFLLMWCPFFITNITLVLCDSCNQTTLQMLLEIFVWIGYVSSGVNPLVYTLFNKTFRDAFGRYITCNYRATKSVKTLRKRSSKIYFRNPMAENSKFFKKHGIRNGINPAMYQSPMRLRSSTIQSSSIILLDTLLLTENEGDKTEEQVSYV
Method in brief: (§1)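 Screening-panel competition binding. […] Each Ki was replicated 2–3 times and is reported as mean ± SEM from nonlinear fitting. Receptor source and radioligand are not given beyond an online protocol.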

[5] = test system: Rattus norvegicus; assay: Compound was evaluated for effective dose measured in mg/kg following a dose of 0.04 mg/kg and 0.097 uM/kg (95%CI); assay type: functional
[6] = molecular target: T3, Histamine H1 receptor (Homo sapiens, UniProt P35367); assay: Binding affinity against Histamine H1 receptor; method in brief: as §1
T3 sequence (P35367 whole entry): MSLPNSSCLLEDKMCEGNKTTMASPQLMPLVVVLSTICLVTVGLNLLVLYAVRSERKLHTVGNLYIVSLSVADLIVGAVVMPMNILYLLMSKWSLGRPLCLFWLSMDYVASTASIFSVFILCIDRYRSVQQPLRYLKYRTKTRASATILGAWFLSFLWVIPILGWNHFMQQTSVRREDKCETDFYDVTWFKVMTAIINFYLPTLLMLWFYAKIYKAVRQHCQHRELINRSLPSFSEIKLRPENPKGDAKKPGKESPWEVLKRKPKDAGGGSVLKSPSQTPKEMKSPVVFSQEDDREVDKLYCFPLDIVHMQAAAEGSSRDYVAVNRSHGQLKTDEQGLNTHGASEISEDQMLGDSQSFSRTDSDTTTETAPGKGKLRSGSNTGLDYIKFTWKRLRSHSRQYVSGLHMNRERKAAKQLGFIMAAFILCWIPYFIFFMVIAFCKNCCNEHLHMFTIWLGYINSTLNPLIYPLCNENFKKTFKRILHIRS

[7] = test system: Rattus norvegicus; assay: Compound was evaluated for the percentage of rats selecting the drug lever (SDL) following a dose of 0.16 mg/kg and 0.388 uM/kg; assay type: functional
Method in brief: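 Test drug was given ip 30 min before sessions run under extinction, with ≥8 rats per dose. The first lever reaching 50 presses scored as selected. No completion within 5 min counted as disruption.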

[8] = molecular target: T4, D(2) dopamine receptor (Homo sapiens, UniProt P14416); assay: Binding affinity against Dopamine receptor D2; method in brief: as §1
T4 sequence (P14416 whole entry): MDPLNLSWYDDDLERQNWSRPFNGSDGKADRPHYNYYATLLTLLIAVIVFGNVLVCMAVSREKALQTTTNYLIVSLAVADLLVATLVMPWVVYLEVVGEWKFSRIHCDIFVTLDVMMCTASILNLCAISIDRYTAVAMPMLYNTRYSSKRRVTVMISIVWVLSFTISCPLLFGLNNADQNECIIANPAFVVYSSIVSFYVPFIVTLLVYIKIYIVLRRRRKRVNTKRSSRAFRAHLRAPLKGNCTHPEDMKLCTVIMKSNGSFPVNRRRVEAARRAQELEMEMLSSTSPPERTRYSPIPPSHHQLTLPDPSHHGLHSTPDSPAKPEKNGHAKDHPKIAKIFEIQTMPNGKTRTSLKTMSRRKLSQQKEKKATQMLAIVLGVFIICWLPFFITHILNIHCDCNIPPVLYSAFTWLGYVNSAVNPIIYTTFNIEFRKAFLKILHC

[9] = molecular target: T5, D(1A) dopamine receptor (Mus musculus, UniProt Q61616); assay: Binding affinity against Dopamine receptor D1; method in brief: as §1
T5 sequence (Q61616 whole entry): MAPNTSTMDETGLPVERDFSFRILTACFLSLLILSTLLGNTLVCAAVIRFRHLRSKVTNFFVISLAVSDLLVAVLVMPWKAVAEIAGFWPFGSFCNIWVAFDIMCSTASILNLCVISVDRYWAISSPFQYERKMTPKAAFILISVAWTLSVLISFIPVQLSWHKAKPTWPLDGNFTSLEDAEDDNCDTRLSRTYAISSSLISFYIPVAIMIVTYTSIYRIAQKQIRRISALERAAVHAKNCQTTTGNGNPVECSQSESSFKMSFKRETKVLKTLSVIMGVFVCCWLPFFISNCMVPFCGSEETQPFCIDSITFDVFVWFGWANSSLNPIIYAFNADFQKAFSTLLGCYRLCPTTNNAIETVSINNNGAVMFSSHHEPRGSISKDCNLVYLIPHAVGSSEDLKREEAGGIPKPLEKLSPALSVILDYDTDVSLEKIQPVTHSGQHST

[10] = molecular target: T6, 5-hydroxytryptamine receptor 6 (Homo sapiens, UniProt P50406); assay: Binding affinities against 5-hydroxytryptamine 6 receptor; method in brief: as §1
T6 sequence (P50406 whole entry): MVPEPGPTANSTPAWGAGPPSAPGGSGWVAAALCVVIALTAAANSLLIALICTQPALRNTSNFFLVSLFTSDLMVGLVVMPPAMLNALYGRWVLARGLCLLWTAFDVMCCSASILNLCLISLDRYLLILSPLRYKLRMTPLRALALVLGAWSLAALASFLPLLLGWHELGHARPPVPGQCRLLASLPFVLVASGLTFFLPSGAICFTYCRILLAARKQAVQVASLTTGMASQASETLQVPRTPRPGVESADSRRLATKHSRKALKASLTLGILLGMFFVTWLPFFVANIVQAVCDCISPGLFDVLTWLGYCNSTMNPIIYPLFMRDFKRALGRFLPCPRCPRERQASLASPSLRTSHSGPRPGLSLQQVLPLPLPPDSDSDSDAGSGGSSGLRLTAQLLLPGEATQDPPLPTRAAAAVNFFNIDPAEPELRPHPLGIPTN

[11] = molecular target: 5-hydroxytryptamine receptor 7 (Homo sapiens, UniProt P34969); assay: Binding affinities against 5-hydroxytryptamine 7 receptor
Sequence of 5-hydroxytryptamine receptor 7 (P34969 whole entry): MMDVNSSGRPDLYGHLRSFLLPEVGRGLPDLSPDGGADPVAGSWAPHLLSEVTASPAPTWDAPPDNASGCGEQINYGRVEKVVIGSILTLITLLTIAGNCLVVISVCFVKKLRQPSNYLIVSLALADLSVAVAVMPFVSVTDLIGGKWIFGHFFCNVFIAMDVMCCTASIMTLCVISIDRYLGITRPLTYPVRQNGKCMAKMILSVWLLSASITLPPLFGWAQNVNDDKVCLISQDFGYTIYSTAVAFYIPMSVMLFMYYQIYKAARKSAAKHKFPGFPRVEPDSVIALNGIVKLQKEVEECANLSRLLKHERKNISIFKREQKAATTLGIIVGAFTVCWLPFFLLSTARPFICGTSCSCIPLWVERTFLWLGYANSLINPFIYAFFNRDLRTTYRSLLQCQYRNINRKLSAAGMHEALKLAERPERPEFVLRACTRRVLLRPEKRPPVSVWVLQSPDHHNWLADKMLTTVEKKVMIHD

[12] = molecular target: 5-hydroxytryptamine receptor 1E (Homo sapiens, UniProt P28566); assay: Binding affinity towards 5-hydroxytryptamine 1E receptor; method in brief: as §1
Sequence of 5-hydroxytryptamine receptor 1E (P28566 whole entry): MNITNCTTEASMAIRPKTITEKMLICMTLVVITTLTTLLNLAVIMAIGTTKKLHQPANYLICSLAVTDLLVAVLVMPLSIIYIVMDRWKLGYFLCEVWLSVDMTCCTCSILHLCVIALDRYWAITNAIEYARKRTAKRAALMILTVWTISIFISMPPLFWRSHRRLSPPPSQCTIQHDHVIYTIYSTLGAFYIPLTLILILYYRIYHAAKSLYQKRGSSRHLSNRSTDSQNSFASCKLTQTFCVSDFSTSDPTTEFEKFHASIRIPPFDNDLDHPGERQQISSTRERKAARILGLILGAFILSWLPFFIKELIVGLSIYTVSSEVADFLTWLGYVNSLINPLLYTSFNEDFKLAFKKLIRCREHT

[13] = molecular target: T7, 5-hydroxytryptamine receptor 5A (Homo sapiens, UniProt P47898); assay: Binding affinities against 5-hydroxytryptamine 5A receptor; method in brief: as §1
T7 sequence (P47898 whole entry): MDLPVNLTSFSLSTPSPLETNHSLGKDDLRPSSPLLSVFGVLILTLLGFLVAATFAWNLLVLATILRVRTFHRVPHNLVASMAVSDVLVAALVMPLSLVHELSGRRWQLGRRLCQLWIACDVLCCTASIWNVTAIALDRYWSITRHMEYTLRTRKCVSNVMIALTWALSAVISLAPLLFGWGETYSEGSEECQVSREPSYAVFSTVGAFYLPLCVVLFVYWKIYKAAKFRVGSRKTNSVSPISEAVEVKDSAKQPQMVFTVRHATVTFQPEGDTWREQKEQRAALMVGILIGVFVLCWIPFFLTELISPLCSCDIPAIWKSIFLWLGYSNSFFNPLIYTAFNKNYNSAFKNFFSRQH

[14] = test system: Rattus norvegicus; assay: Compound was evaluated for the percentage of rats disrupted following a dose of 0.02 mg/kg and 0.049 uM/kg; assay type: functional
Method in brief: (§2)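 LSD-trained rats (0.08 mg/kg ip vs saline, two-lever, FR50) were given the test drug ip 30 min before extinction sessions, with ≥8 rats per dose. A session was scored as disrupted if 50 presses on one lever were not completed within 5 min. The value is the percentage of rats disrupted at each dose.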

[15] = molecular target: T8, 5-hydroxytryptamine receptor 1D (Homo sapiens, UniProt P28221); assay: Binding affinities against 5-hydroxytryptamine 1D receptor alpha; method in brief: as §1
T8 sequence (P28221 whole entry): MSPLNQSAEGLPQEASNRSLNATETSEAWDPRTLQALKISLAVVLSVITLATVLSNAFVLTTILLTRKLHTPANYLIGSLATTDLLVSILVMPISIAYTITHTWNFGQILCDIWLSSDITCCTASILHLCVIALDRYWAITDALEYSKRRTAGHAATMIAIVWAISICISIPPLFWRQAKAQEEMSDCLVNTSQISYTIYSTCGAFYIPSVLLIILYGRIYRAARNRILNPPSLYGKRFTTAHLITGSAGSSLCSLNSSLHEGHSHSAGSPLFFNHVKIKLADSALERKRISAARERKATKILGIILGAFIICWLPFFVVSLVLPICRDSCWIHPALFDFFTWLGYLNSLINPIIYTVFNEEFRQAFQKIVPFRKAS

[16] = test system: Rattus norvegicus; assay: Compound was evaluated for the percentage of rats selecting the drug lever (SDL) following a dose of 0.04 mg/kg and 0.097 uM/kg; assay type: functional
[17] = test system: Rattus norvegicus; assay: Compound was evaluated for the percentage of rats selecting the drug lever (SDL) following a dose of 0.08 mg/kg and 0.194 uM/kg; assay type: functional
[18] = molecular target: T7, 5-hydroxytryptamine receptor 5A; assay: Binding affinities towards 5-hydroxytryptamine 5A receptor
[19] = test system: Rattus norvegicus; assay: Compound was evaluated for effective dose measured in mg/kg following a dose of 0.04 mg/kg and 0.097 uM/kg (95%CI); range 0.007-0.016; assay type: functional
[20] = test system: Rattus norvegicus; assay: Compound was evaluated for the percentage of rats selecting the drug lever (SDL) following a dose of 0.01 mg/kg and 0.025 uM/kg; assay type: functional
[21] = molecular target: T3, Histamine H1 receptor; assay: Binding affinity towards Histamine H1 receptor
Method in brief: (§3)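 Screening-panel competition binding. Each Ki was replicated 2–3 times and is reported as mean ± SEM from nonlinear fitting. Receptor source and radioligand are not given beyond an online protocol.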

[22] = molecular target: T4, D(2) dopamine receptor; assay: Binding affinity towards Dopamine receptor D2
[23] = test system: Rattus norvegicus; assay: Compound was evaluated for effective dose measured in mg/kg following a dose of 0.02 mg/kg and 0.049 uM/kg (95%CI); assay type: functional
[24] = molecular target: T8, 5-hydroxytryptamine receptor 1D; assay: Binding affinities towards 5-hydroxytryptamine 1D receptor alpha; method in brief: as §1
[25] = molecular target: T2, 5-hydroxytryptamine receptor 2B; assay: Binding affinities towards 5-hydroxytryptamine 2B receptor; method in brief: as §1
[26] = molecular target: T1, 5-hydroxytryptamine receptor 1A; assay: Binding affinity towards 5-hydroxytryptamine 1A receptor using [3H]8-OH-DPAT as radioligand
[27] = test system: Rattus norvegicus; assay: Compound was evaluated for the percentage of rats disrupted following a dose of 0.01 mg/kg and 0.025 uM/kg; assay type: functional; method in brief: as §2
[28] = molecular target: T5, D(1A) dopamine receptor; assay: Binding affinity towards Dopamine receptor D1; method in brief: as §1
[29] = molecular target: T6, 5-hydroxytryptamine receptor 6; assay: Binding affinities towards 5-hydroxytryptamine 6 receptor; method in brief: as §3
[30] = test system: Rattus norvegicus; assay: Compound was evaluated for effective dose measured in nmol/kg following a dose of 0.04 mg/kg and 0.097 uM/kg (95%CI); assay type: functional
[31] = test system: Rattus norvegicus; assay: Compound was evaluated for effective dose measured in mg/kg following a dose of 0.04 mg/kg and 0.097 uM/kg (95%CI); range 0.027-0.11; assay type: functional
[32] = test system: Rattus norvegicus; assay: Percentage of rats disrupted after 0.01 mg/kg, 0.023 uM/kg dose; assay type: functional; method in brief: as §2
[33] = test system: Rattus norvegicus; assay: Percentage of rats disrupted after 0.04 mg/kg, 0.093 uM/kg dose; assay type: functional; method in brief: as §2
[34] = molecular target: D(1B) dopamine receptor (Homo sapiens, UniProt P21918); assay: Binding affinity towards Dopamine receptor D5; method in brief: as §3
Sequence of D(1B) dopamine receptor (P21918 whole entry): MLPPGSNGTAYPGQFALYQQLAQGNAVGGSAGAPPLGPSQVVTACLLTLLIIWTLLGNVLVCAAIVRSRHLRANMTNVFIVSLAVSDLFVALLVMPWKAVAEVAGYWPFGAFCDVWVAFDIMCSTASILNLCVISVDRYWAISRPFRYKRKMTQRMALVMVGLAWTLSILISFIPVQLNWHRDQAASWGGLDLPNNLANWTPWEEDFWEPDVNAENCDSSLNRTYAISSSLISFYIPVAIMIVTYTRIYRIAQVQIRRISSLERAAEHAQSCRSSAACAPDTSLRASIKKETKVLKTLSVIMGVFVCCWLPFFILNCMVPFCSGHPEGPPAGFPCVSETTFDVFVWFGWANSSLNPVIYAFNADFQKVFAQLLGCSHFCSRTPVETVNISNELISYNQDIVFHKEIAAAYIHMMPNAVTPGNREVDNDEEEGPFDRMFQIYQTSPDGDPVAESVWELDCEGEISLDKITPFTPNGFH

[35] = molecular target: T8, 5-hydroxytryptamine receptor 1D; assay: Binding affinity towards 5-hydroxytryptamine 1D receptor alpha using [3H]8-OH-DPAT as radioligand
[36] = test system: Rattus norvegicus; assay: Percentage of rats disrupted after 0.02 mg/kg, 0.046 uM/kg dose; assay type: functional; method in brief: as §2
[37] = molecular target: T9, D(4) dopamine receptor (Homo sapiens, UniProt P21917); assay: Binding affinity towards Dopamine receptor D4; method in brief: as §3
T9 sequence (P21917 whole entry): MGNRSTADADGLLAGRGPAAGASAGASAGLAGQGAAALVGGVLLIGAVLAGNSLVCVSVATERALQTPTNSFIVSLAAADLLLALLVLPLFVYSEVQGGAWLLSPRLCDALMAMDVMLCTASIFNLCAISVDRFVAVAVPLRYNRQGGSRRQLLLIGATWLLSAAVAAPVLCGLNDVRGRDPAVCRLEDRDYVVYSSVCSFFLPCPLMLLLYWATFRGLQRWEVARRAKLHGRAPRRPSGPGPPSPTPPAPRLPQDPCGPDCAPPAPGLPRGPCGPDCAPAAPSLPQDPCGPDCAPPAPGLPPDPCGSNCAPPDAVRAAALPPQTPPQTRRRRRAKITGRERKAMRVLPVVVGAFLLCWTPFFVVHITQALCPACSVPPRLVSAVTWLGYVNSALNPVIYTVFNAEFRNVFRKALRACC

[38] = test system: Rattus norvegicus; assay: Effective dose in rats as nmol/kg after 0.04 mg/kg, 0.093 uM/kg dose (95%CI); assay type: functional
[39] = test system: Rattus norvegicus; assay: Percentage of rats selecting drug lever (SDL) after 0.08 mg/kg, 0.186 uM/kg dose; assay type: functional
[40] = molecular target: T5, D(1A) dopamine receptor; assay: Binding affinities towards Dopamine receptor D1; method in brief: as §1
[41] = test system: Rattus norvegicus; assay: Percentage of rats selecting the drug lever (SDL) after 0.02 mg/kg, 0.046 uM/kg dose; assay type: functional
[42] = test system: Rattus norvegicus; assay: Percentage of rats selecting the drug lever (SDL) after 0.01 mg/kg, 0.023 uM/kg dose; assay type: functional
[43] = test system: Rattus norvegicus; assay: Percentage of rats disrupted after 0.08 mg/kg, 0.186 uM/kg dose (95%CI); assay type: functional; method in brief: as §2
[44] = molecular target: D(3) dopamine receptor (Homo sapiens, UniProt P35462); assay: Binding affinity towards Dopamine receptor D3
Sequence of D(3) dopamine receptor (P35462 whole entry): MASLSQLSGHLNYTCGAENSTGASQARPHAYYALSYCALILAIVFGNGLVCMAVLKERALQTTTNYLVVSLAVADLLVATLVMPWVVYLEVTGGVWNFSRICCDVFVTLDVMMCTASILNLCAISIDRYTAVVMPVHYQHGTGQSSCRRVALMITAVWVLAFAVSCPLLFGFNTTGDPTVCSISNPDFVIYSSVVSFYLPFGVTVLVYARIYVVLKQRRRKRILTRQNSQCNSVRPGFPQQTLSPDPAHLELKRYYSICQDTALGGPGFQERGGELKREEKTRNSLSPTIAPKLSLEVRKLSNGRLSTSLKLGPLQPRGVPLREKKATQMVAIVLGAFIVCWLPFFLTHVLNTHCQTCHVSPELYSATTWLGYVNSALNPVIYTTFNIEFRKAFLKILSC

[45] = test system: Rattus norvegicus; assay: Effective dose as nmol/kg after 0.02 mg/kg, 0.046 uM/kg dose (95%CI); assay type: functional
[46] = test system: Rattus norvegicus; assay: Percentage of rats selecting drug lever (SDL) after 0.04 mg/kg, 0.093 uM/kg dose; assay type: functional

Structure (SMILES): C[C@@H]1C[C@H](C)N1C(=O)[C@@H]1C=C2c3cccc4[nH]cc(c34)CC2N(C)C1 (some centres not stated)
- ED50 [1]: 0.047 mg/kg
- Ki [2]: 1.1 nM
- D [3]: 0%
- Ki [4]: 44 nM
- D [5]: 20%
- SDL [5]: 70%
- Ki [6]: 500 nM
- ED50 [7]: 0.03 mg/kg
- Ki [8]: 60 nM
- Ki [9]: 230 nM
- Ki [10]: 13 nM
- Ki [11]: 12 nM
- Ki [12]: 200 nM
- Ki [13]: 16 nM
- D [14]: 12%
- Ki [15]: 3.7 nM
- D [16]: 0%
- SDL [16]: 33%

Structure (SMILES): C[C@H]1C[C@H](C)N1C(=O)[C@@H]1C=C2c3cccc4[nH]cc(c34)CC2N(C)C1 (some centres not stated)
- SDL [17]: 50%
- Ki [18]: 27 nM
- SDL [19]: 100%
- D [20]: 7%
- Ki [21]: 2500 nM
- Ki [22]: 110 nM
- D [3]: 0%
- D [23]: 0%
- ED50 [23]: 0.01 mg/kg
- Ki [24]: 2.4 nM
- Ki [25]: 27 nM
- Ki [26]: 0.45 nM
- D [27]: 6%
- Ki [12]: 280 nM
- Ki [28]: 290 nM
- Ki [29]: 15 nM
- ED50 [14]: 0.025 µmol/kg
- SDL [16]: 67% and 90%

Structure (SMILES): C[C@@H]1C[C@@H](C)N1C(=O)[C@@H]1C=C2c3cccc4[nH]cc(c34)CC2N(C)C1 (some centres not stated)
- ED50 [17]: 0.027 mg/kg
- SDL ([17]; 0.08 mg/kg): 25% and 56%
- Ki [18]: 13 nM
- Ki [21]: 1400 nM
- Ki [22]: 330 nM
- ED50 [30]: 0.066 µmol/kg
- D [3]: 0%
- D [5]: 17%
- ED50 [5]: 0.055 mg/kg
- SDL [7]: 40%
- SDL [31]: 80%
- Ki [24]: 2 nM
- Ki [25]: 310 nM
- Ki [26]: 6.8 nM
- Ki [12]: 140 nM
- Ki [28]: 340 nM
- Ki [29]: 61 nM
- D [14]: 0%
- D [16]: 10%

Structure (SMILES): CCN(CC)C(=O)[C@@H]1C=C2c3cccc4[nH]cc(c34)C[C@H]2N(C)C1 [LYSERGIDE]
- D [32]: 0%
- D [33]: 0%
- Ki [34]: 340 nM
- Ki [35]: 3.9 nM
- Ki [22]: 120 nM
- D [36]: 0%
- Ki [37]: 56 nM
- ED50 [38]: 0.032 µmol/kg
- SDL [39]: 100%
- Ki [40]: 180 nM
- SDL [41]: 58%
- SDL [42]: 17%
- D [43]: 0%
- Ki [44]: 27 nM
- Ki [12]: 93 nM
- ED50 [45]: 0.045 µmol/kg
- SDL [46]: 75%
